# Screening data: PubChem BioAssay, several laboratories
# ABCB6 inh 2 – human ABCB6 transporter inhibition; K562-ABCB6 porphyrin accumulation, flow cytometry, 1 h; active compounds read low; fluorescence ratio to DMSO, % at 10 µM; 360,000 tested, 0.19% active; AID 602162;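 active means fluorescence ratio to DMSO below 75%, the collection mean minus 3 SD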;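 further: signal is porphyrin accumulated inside mitochondria; 100% equals median channel fluorescence of DMSO control wells; lower ratio means ABCB6 inhibition with less porphyrin fluorescence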
# Exocytosis inh – blocks lytic granule exocytosis | TALL-104 LAMP-1 surface exposure, flow cytometry; cells stimulated with thapsigargin and PMA | inhibition, % at 10 µM | 360,000 tested, 0.66% active;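 active means inhibition above about 55%, limit read from the data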
# Myeloid diff MLP – compounds promoting myeloid differentiation. 360,000 tested, 1% active. calls only at 10 µM. ER-HoxA9 myeloid progenitors, lysozyme-GFP differentiation, flow cytometry. AID 624256;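 active means normalized GFP-positive differentiation at or above the plate's own cutoff, the solvent-only control mean plus 3 SD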;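 further: cells exposed to compound for four days before flow analysis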
# NRP1-CendR mod – alters CendR peptide binding to human NRP-1. O14786. FAM-RPARPAR peptide binding to NRP-1, fluorescence polarization. inhibition, % at 25 µM. 360,000 tested, 0.85% active;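 active means inhibition or corrected inhibition above about 18%, plus a signal ratio from 0.5 to 1.5, limit read from the data, passing the limit was not always enough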
# ATG4B inh – blocks human ATG4B protease cleavage of LC3 substrate; Q9Y4P1; ATG4B cleavage of LC3-PLA2, NBD-HPC fluorescence, 1 h; inhibition, % at 8.33 µM; 340,000 tested, 0.51% active; in the data active means inhibition above about 40%
# Target sequence (Q9Y4P1 whole entry, looked up): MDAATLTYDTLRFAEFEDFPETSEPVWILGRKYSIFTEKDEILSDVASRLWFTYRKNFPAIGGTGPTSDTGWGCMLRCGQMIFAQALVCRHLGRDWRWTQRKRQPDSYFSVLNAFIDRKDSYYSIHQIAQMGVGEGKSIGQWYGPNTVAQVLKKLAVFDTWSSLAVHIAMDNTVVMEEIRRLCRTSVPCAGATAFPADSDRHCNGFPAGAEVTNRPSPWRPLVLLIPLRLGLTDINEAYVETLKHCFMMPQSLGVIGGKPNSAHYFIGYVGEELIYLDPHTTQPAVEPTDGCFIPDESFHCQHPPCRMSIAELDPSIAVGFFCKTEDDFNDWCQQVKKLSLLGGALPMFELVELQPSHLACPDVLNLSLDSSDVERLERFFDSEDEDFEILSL
# Arr AP2 block – human beta-arrestin and AP2 interaction inhibition. FITC-arrestin peptide / GST-AP2 beads, flow cytometry; AP2 beta2 appendage carries R879A mutation. inhibition, % at 10 µM. 340,000 tested, 0.31% active. AID 504490;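 active means inhibition above a set limit, near 3 SD of compounds lacking own fluorescence, cut at about 54% in these data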;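 further: plate controls were DMSO wells for no effect and 5 µM unlabelled arrestin peptide for full effect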
#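 System: GST-AP2 R879A glutathione beads | Also added: FITC-arrestin peptide, 50 nM | Times: 12 min plus 1 h, RT | Signal: Bead flow cytometry, FITC channel | Buffer or medium: PBS with 0.05% Tween 20 and 0.1% BSA | Read-out basis: Percent drop in bead-associated FITC signal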
# Myeloid diff – myeloid differentiation induction; 2,300 tested, 2% active; ER-HoxA9 myeloid progenitors, GFP/Mac1 double-positive flow; shares compounds with Myeloid diff MLP; calls only;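 active means share of green or green-and-red cells above 9 and 9% in run 1 or 4 and 3% in run 2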
# GFP autofluor – counter-screen for myeloid differentiation promoters: compound fluorescence. shares compounds with Myeloid diff MLP. ER-HoxA9 myeloid progenitors, no estrogen, GFP autofluorescence flow cytometry; vehicle wells 0%, positive control 100%. 2,300 tested, 7.4% active. fluorescence response, % (no concentration beside the values);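 active means over 5% cells positive for green fluorescent reporter, or over 2% positive for both it and APC stain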;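 further: range taken on the double positive population between DMSO and positive control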
# Numbers without * were called inactive; i = inactive; ? = inconclusive; . = no result given; + = active, no number. The list is not random: actives were taken first. Their share in the collection is about 3.3%.
SMILES,ABCB6 inh 2,Exocytosis inh,Myeloid diff MLP,NRP1-CendR mod,ATG4B inh,Arr AP2 block,Myeloid diff,GFP autofluor
CN1CCc2c(sc3c2c(=O)n(-c2ccc(Cl)cc2)c2nncn32)C1,100.0,0.6,i,-4.2,-1.2,7.3,.,.
CC(OC(=O)CNC(=O)c1sc2ccccc2c1Cl)C(=O)NC1(C#N)CCCCC1 (centres undefined),94.0,-3.1,i,5.2,-17.1,-0.5,.,.
O=[N+]([O-])c1ccc(Sc2nnnn2-c2ccccc2)c(Cl)c1,99.0,-1.3,+,-9.2,-6.4,3.7,i,0.0
CCOCCn1c(CN(Cc2ccccc2)Cc2ccccc2)nc2c1c(=O)n(C)c(=O)n2C,91.0,-0.7,?,-7.0,-7.7,-3.9,.,.
COc1ccc(CN2CC[C@H]3C=CC[C@@H](C(=O)Nc4ccc(Cl)c(C(F)(F)F)c4)[C@H]3C2=O)cc1OC,97.0,-2.1,i,16.5,9.2,2.9,i,0.0
CCOC(=O)C1CCN(C(=O)COC(=O)CNC(=O)c2sc3ccccc3c2Cl)CC1,94.0,2.5,i,-12.5,-6.6,6.3,.,.
Cc1csc(=O)n1CC(=O)OCC(=O)NNC(=O)c1ccc([N+](=O)[O-])cc1,104.0,3.6,+,0.0,0.8,-12.4,i,0.4
O=C(COc1ccccc1Cl)Nc1ccc(NC(=O)c2ccco2)cc1,97.0,-11.4,i,10.6,4.2,17.7,.,.
CC(C)CC1C(=O)N(Cc2cn(Cc3ccco3)nn2)CCS(=O)(=O)N1Cc1ccc(-c2ccc(F)nc2)cc1 (centres undefined),99.0,-2.4,i,-10.7,.,.,.,.
Cc1cc(C)nc(/N=C(/NC(=O)Nc2cccc(Cl)c2)Nc2ccccc2)n1,97.0,-0.3,i,-5.3,-34.1,11.7,i,0.0
Cc1nc2ccccn2c1-c1csc(NCc2ccco2)n1,91.0,4.3,i,0.0,-5.5,7.9,.,.
CCOc1ccc(-c2cccc(NC(=O)c3ccco3)c2)nn1,130.0,3.2,i,-7.7,1.5,5.2,.,.
CC(=O)c1ccc(-c2cnc3c(NC=O)cc(-c4ccccc4Oc4ccccc4)cn23)cc1,94.0,5.9,i,-9.6,.,.,i,0.0
Cc1c(Cl)c([N+](=O)[O-])nn1CCCC(=O)Nc1c(Cl)cccc1Cl,100.0,-2.2,i,2.8,19.9,-9.7,.,.
CNC(=O)C[C@@H]1C(=O)N(c2ccc(OC)cc2)CC1(C)C,96.0,0.8,i,-5.2,.,.,.,.
Cc1cc(=O)oc2cc(OCCSCCN3CCCCC3)ccc12,89.0,-7.8,i,-3.6,1.0,1.4,.,.
Cc1ccc(-n2c(O)c(C=NC3CCS(=O)(=O)C3)c3ccccc3c2=O)cc1C (centres undefined),100.0,-3.5,i,-1.3,-27.2,-13.7,.,.
COc1ccc2[nH]c3c(c2c1)[C@@H]1CCN2C(=O)CCC[C@H](C3)[C@H]12,106.0,0.6,+,19.9,2.7,42.3,i,0.0
O=C(CSc1cccc[n+]1[O-])NN(c1ccccc1)c1ccccc1,96.0,-1.7,i,-15.0,3.1,5.3,.,.
CCOC(=O)c1ccc(CSc2ncn[nH]2)o1,96.0,10.8,i,2.5,-3.7,-3.1,i,0.0
COc1cccc(OCc2ccc(Cl)cc2)c1C#N,99.0,-8.4,i,16.3,5.6,3.4,.,.
CCOc1[nH]n(-c2ccccc2)c(=O)c1C=Nc1ccc(Cl)cc1,89.0,0.8,i,14.8,13.1,7.2,.,.
O=S(=O)(c1ccc(S(=O)(=O)N(Cc2ccccc2)Cc2ccco2)cc1)N1CCCC1,97.0,-3.2,i,-5.9,6.2,-1.2,.,.
COc1ccc(-c2nnc(SCC(=O)Nc3cc(C)on3)n2C)cc1OC,94.0,-1.6,+,6.7,9.3,15.6,i,0.3
CN1CCN(c2ccc(-c3cc(NC=O)c4ncc(-c5ccc(F)c(Cl)c5)n4c3)cc2)CC1,130.0,12.4,+,-64.2,.,.,i,0.8
SMILES,ABCB6 inh 2,Exocytosis inh,Myeloid diff MLP,NRP1-CendR mod,ATG4B inh,Arr AP2 block,Myeloid diff,GFP autofluor
COc1cc(OC)c2c(-c3ccccc3)cc(=O)oc2c1C(CCN1CCCC(C)C1)c1ccc2c(c1)OCO2 (centres undefined),98.0,-4.2,i,0.8,36.0,4.7,i,0.0
O=C(CSc1nnnn1-c1ccc(F)cc1)Nc1ccc(N2CCOCC2)c(Cl)c1,97.0,-1.5,+,-1.8,0.1,17.5,i,0.0
COCc1cc(C)nc2sc(C(=O)Nc3ccccc3F)c(N)c12,94.0,0.5,i,-3.8,-0.5,-3.5,.,.
CN1C(=S)N(c2cccnc2)C(=O)/C1=C\c1ccc(C(C)(C)C)cc1,91.0,21.9,i,-30.7,-0.9,-13.3,.,.
COc1cc(/C=C2\SC(=S)N(CCC(=O)Nc3ccccc3)C2=O)cc(OC)c1OC,94.0,-5.3,i,-36.6,-11.5,-12.1,.,.
Cc1nc(SCC(=O)c2cc3ccccc3oc2=O)c(C#N)c(-c2ccccc2)c1C(=O)Nc1ccccc1,101.0,0.3,i,-6.9,-5.8,0.3,i,0.0
Cc1nn(-c2ccccc2)c2sc(C(=O)NNC(=O)COc3ccccc3)cc12,98.0,0.6,+,0.1,-14.4,-4.2,i,0.0
Cc1ccc(F)cc1-c1cc2nc(NCCCN(C)C)n(C)c(=O)c2s1,92.0,24.8,i,3.9,.,.,.,.
CC(C)[C@H](NC(=O)N1CC(=O)Nc2ccccc21)C(=O)N1CCC[C@@H]1C(=O)O,97.0,3.2,i,-6.0,-25.2,12.0,.,.
CN(C)N=Nc1ccc(-c2cn(Cc3ccccc3)cn2)cc1,89.0,0.6,i,-3.6,3.2,-2.3,i,0.0
O=C(c1cc2ccccn2n1)N1CCN(c2cccc(C(F)(F)F)c2)CC1,96.0,-0.6,i,-0.6,-14.0,16.0,.,.
Cn1c(=N)n(CC(=O)C(C)(C)C)c2ccccc21,107.0,-0.7,i,6.3,7.6,5.3,i,0.6
CC(Oc1ccc2ccccc2c1)C(=O)NNC(=O)Nc1ccccc1F (centres undefined),95.0,-3.3,i,7.9,-7.7,10.9,.,.
O=C1c2cccc(O)c2C(=O)c2c(O)cc(CO)cc21,.,.,.,.,-13.1,.,.,.
CC[C@@]1(C(=O)OC)N[C@H](CN(C)C(=O)COC)[C@@H]2C(=O)N(Cc3ccccc3)C(=O)[C@@H]21,94.0,-1.9,+,-8.0,-7.5,0.9,i,7.3*
CCOC(=O)c1cc(-c2ccccc2)sc1NC(=O)C(C)(C)C,108.0,-8.1,i,3.1,-4.2,-3.9,.,.
